# Reference: the RNAGym collection of RNA variant scans (doi:10.1101/gad.245936.114)
# Fewer inactive variants are shown than the library holds.
# B1: tRNA (parent)
# chain: CUCUCGGUAGCCAAGUUGGUUUAAGGCGCAAGACUUUAAUUUAUCACUACGAAAUCUUGAGAUCGGGCGUUCGACUCGCCCCCGGGAGAUUUUUUCCUCGAGCAA
# Variants of: B1
# Experiment: nonsense suppression (GFP-seq) (ratio to wild type); higher = more function; SUP4oc tRNA, yeast GFP reporter sort-seq
# In short: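 Sorted GFP/RFP bins of yeast were each Illumina-sequenced with a phred ≥30 cutoff; the cells held a genome-integrated ochre-suppressor tRNA variant from a library with ~3% random mutations, a galactose-driven GFP ochre reporter, and RFP. Culture was in raffinose/galactose medium containing 80 mg/L adenine. Nonsense suppression, termed GFPSEQ, is the median GFP/RFP of the bins weighted by each variant's estimated cell share per bin, relative to the unmutated parent tRNA, for variants reaching ≥100 reads and ≥30 cells.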
row,Variant,nonsense suppression
1,CUCUCGGUAGCCAAGUUGGUAAAAGGCCCAAGACUUUAAUUUAUCACUACGAAAACUUGAGAUCGGGCAUUCGACUCGCCCCCGGGAGAUUUUUUCCUCGAGCAA,≤ 0.026
2,CUCUCGGUAGCCAAGUUGGUUUAAGGCGCAAGAGUUUAAUUUAUCACUACGAAAUCUUGAGAUCGGGCGUUCGACUCGCCACCGGGAGAUUUUUUCCUCGAGCAA,≤ 0.026
3,CUCUGGGUAGCCAAGUUGGUUUAAGGCGCAAGACUUUAAUUUAUCACUACGAAAUCUUGAGAUCGGGCGUUCGACUCGCCCCCUGGAGAUUUUUUCCUCGAGCAA,0.475
4,CUUUCGGUAGCCAAGUUGGUUUAAGGCGCAAGACUUUAAUUUAUCACUACGAAAUCUUGAGAUCGGGCGUUCGACACGCCCCCGGGAGAUUUUUUCCUCGAGCAA,0.0398
5,CUCUCGGUGGCCAAGUUGGUUUAAGGCGCAAGACUUUAAUUUAUCACUACGAAAUCUUGAGAUCGGGCGUUCGACACGCCCCCGGGAGAUUUUUUCCUCGAGCAA,0.103
6,CUCUCGGUAGCCAAGUUGGUUUAAGGCGCAAGCCUUUAAUUUAUCACUACGAAACCUUGAGAUGGGGCGUUCGACCCGCCCCCGGGAGAUUUUUUCCUCGAGCAA,≤ 0.026
7,CUCUCGGUAGCCAAGUUGGUUUAACGCGCUAGACUUUAAUUUAUCACUACGAAAUCUUGAGAUCGGGCGUUCGACUCGCCCCCGGGAGAUUUUUUCCUCGAGCAA,0.0299
8,CUCUCGGUAGCCAACUUGGUUUGAGGCGCAAGACUUUAAUUUAUCACUACGAAAUCUUGAAAUCGGGCGUUCGACUCGCCCCCGGGAGAUUUUUUCCUCGAGCAA,≤ 0.026
9,CUCUCGGUAGCCAAGUUGGUUAAAGGCGCUAGACUUUAAUUUAUCACUACGAAAUCUUGAGAUCGGGCGUUCGACUCGCCCCCGGGAGAUUUUUUCCUCGAGCAA,0.177
10,CUCUCGGUAGCCAAGUUGGUUUAAGGCGCAAGUCUUUAAUUUAUCACUACGAAAUCUUGAGAUCGGGCCUUCAACUCGCCCCCGGGAGAUUUUUUCCUCGAGCAA,≤ 0.026
11,CUCUCGGUAGCCAAGUUGGUUUAAGGCGCACGACUUUAAUUUAUCACUACGAAAUCUUGUGAUCGGGCGUUCGAAUCGCCCCCGGGAGAUUUUUUCCUCGAGCAA,1.23
12,CACACGAUAGCCAAGUUGGUUUAAGGCGCAAGACUUUAAUUUAUCACUACGAAAUCUUGAGAUCGGGCGUUCGACUCGCCCCCGGGAGAUUUUUUCCUCGAGCAA,≤ 0.026
13,CUCUCGGUAGCCAAGUUGGUUUAAGGCGCAAGUCUUUAAUUUAUCACUACGAAAUCUUGUGAUCGGGCGUUCGACUCGCCCCCGGGAGAUUUUUUCCUCGAGCAA,0.204
14,CUCUCGGUAGCCCAGUUGGUUUAAGGCGCAAGACUUUAAUUUAUCACUACGAAAUCUUGAGAUCGGGCGUUCGACUUGCCCCCGGGAGAUUUUUUCCUCGAGCAA,0.0493
15,CUCCCGGUAGCCAAGUGGGUUUAACGCGCAAGACUUUAAUUUAUCACUACGAAAUCUUGAGAUCGUGCGCUCGACUCGCCCCCUGGAGAUUUUUUCCUCGAGCAA,≤ 0.026
16,CUCUCGGUAGCCAAGUUGGUUUAAGGCGCAAGACUUUAAUUUAUCACUACGAAAUCUUGAGAGCGGGCGUUCAACUCGCCCCCGGGAGAUUUUUUCCUCGAGCAA,0.189
17,CUCUCGGUAGCCAACUUGGUUUAAGGCUCAAGACUUUAAUUUAUCACUACGAAAUCUUGAGCUCGGGCGUUCGACUCGCCCCCGGCAGAUUUUUUCCUCGAGCAA,≤ 0.026
18,CUCCCGGUAGCCAAGUUGGUUUAAGGCGCAAGACUUUAAUUUAUCACUACGAAAUCUUGAUAUCGGGCGUUCGACUCGCCCCCGGGAGAUUUUUUCCUCGAGCAA,1.02
19,CUCUCGGUAGCCAAGUUGGUUUAAGGCGCAAGACUUUAAUUUAUCACUACGAAAUCUUAAGAUCGCGCGUUCGACUCGCCCCCGGGAGAUUUUUUCCUCGAGCAA,≤ 0.026
20,CUCUCGGUAGCCAAGUUGGUUUAACGCGCAAGACUUUAAUUUAUCACUACGAAUUCUUGAGAUCGGGCGUUCGACUCGCCCCCGGGAGAUUUUUUCCUCGAGCAA,0.0708
21,CUCUCGGUAGCCAAGUUGGUUUAGGGCGCAUGAUUUUAAUUUAUCACUACGAAAUCUUGAGAUCGGGCGUUCGGCUCGCCCCCGGGAGAUUUUUUCCUCGAGCAA,≤ 0.026
22,CUCCCGGUAGCCAAGUUGGUUUAAGGCGCAAGACUUUAAUUUAUCACUACGAAAUCUUGAGAUCGGGCGUUCGACUCGCCCCCGGGCGAUUUUUUCCUCGAGCAA,0.197
23,CUCUCGGUAGCCAAGUUGGUUUAAGGCGCAAGACUUUAAUUUAUCACUACGAAAUCUUGAGAUCGGACGUUCGACACGCCCCCGUGAGAUUUUUUCCUCGAGCAA,≤ 0.026
24,CUCUCGGUAGCCAAGUUGGUUUCAGGCGCAAGACUUUAAUUUAUCACUACGAAAUCUGGAGAUGGGGCGUUCGACUCGCCCCCGGGAGAUUUUUUCCUCGAGCAA,≤ 0.026
25,CUCUCGGUAGCCAAGUUGGUUUAAGGCGCUAGACUUUAAUUUAUCACUACGAAAUCUUGAGAUCGGGCGUUCGACUCGCCCCCGAGAGAUUUUUUCCUCGAGCAA,0.52
26,GUCGCGGUAGCCAAGUUGGUUUAAGGCGCAAGACUUUAAUUUAUCACUACGAAAUCUUGAGAUCGGGCGUUCGACUCCCCCCCGGGAGAUUUUUUCCUCGAGCAA,≤ 0.026
27,CUCUCGGUAGCCAAUUUGGUUUAAGGCGCAAGACUUUAAUUUAUCACUACGAAAUCUUGAGAUCGGGCGGUCGACUCGCCCCCGGGAGAUUUUUUCCUCGAGCAA,≤ 0.026

row,Variant,nonsense suppression
1,CUCCCGGUAGCCAAGUUGGUUUAAGGCGUAAGACUUUAAUUUAUCACUACGAAAUCUUGAGAUCGGGCGUUCGACUCGCCCCCGGGAGAUUUUUUCCUCGAGCAA,1.03
2,CUCUCGGUAGCCAAGUUGGUUUAAAGCGAAAGACUUUAAUUUAUCACUACGAAAUCUUGAGAUCGGGCGUUCGACUCGCCCCCCGGAGAUUUUUUCCUCGAGCAA,0.027
3,CUCUCGGUAGCCAAGUUGGUUUAAGGCGCAAGACUUUAAUUUAUCACUACGAAAUCUUGAGAUCGGGCGUUCGACUCGCCCCUGGGAGAUUUUUUCCUCGAGCAA,0.535
4,CUCUCGGUAGCCAAGUCGGUUUAAGGCGCAAGGCUUUAAUUUAUCACUACGAAAUCUUGAGAUCGGGCGUUCGACUCGCCCCCGGGAGAUUUUUUCCUCGAGCAA,0.0608
5,CUCUCGGUAGCCAAGUUGGUUUAAGGCGCAAGACUUUAAUUUAUCACUACGAAUUAUUGAGAUCGGGCGUUUGACUCGCCCCCGGGAGAUUUUUUCCUCGAGCAA,≤ 0.026
6,CUCUCGGUAGCCAAGGUGGUUUAAGGCGCAAGACUUUAAUUUAUCACUACGAAAUCUUGAGAUCGGGCGUUCGACUCCCCCCCGGGAGAUUUUUUCCUCGAGCAA,0.113
7,CUCUCGGUAGCCAAGGCGGUUUAAGGCGCAAGACUUUAAUUUAUCACUACGAAAUCUUGAGAUCGGGCGUUCGACUCGCCCCCGGGAGAUUUUUUCCUCGAGCAA,1.05
8,CUCUCGGUAGCCAAGUUGGUUUAAAGCGCCAGACUUUAAUUUAUCACUACGAAAUCUUGAGAUCGGGCGUUCGACUCGCCCCCGGGAGAUUUUUUCCUCGAGCAA,≤ 0.026
9,CUGUCGGUAGCCAAGUUGGUUUAAGGCGCAAGACUUUAAUUUAUCACUACGAAAUCUUGAGAUCCGGCGUUCGACUCGUCCCCGGGAGAUUUUUUCCUCGAGCAA,≤ 0.026
10,AUCGCGGUAGCCAAGUUGGUUUAAGGUGCAAGACUUUAAUUUAUCACUACGAAAUCUUGAGAUCGGGCGUUCGACUCGCCCCCGGGAGAUUUUUUCCUCGAGCAA,≤ 0.026
11,CUCUCGGUAGCCAAGUUGGUAUAAGGCGCAAGACUUUAAUUUAUCACUACGAAAUCUUGAGAUCGGGCGUUCGACUCGCCCCCGGGGGAUUUUUUCCUCGAGCAA,0.493
12,CUCUCGGUAGCCAAGUUGGUUUAGGGCGCAAGACUUUAAUUUAUCACUACGAAAUCUUGAGAUCGGGCGUUCGACUCGCCCCCGGGAGAUUUUUUCCUCGAGCAA,0.188
13,CUCUCGGUAGCCAAGUUGGUUUAAGGCGCAAGACUUUAAUUUAUCACUACGAAAUCUUGAGAUCGGGCGCUCGAUUCGCCCCCGGGAGAUUUUUUCCUCGAGCAA,≤ 0.026
14,CUCUCGGUAGCCUAGUUGGUUUAAGGCGCAGGACUUUAAUUUAUCACUACGAAAUCUUGAGAUCGGGCGUUCGACUCGCCCCCGGGAGAUUUUUUCCUCGAGCAA,1.22
15,CUCUAGGUAGCCAAGUUGGUUUAAGGCGCAAGACUUUAAUUUAUCACUACGAAAUCUUGAGAUCGGGCGUUCGACUCACCCCCGGGAGAUUUUUUCCUCGAGCAA,0.0335
16,CUUUCGGUAGCCAAGUUGGUUUAAGCCACAAGACUUUAAUUUAUCACUACGAAAUCUUGAGAUCGGGCGUUCGACUCGCCCCCGGGAGAUUUUUUCCUCGAGCAA,≤ 0.026
17,CUUUCGGUAGCCAAGUUGGUUUAAGGCGCAAGACUUUAAUUUAUCACUACGAAAUCUUGAGAUCGGGCGUUCGACUCGCCCCCGGGAGCUUUUUUCCUCGAGCAA,0.0874
18,CUCUCGGUAGCCAAGUUGGUUUAAGGCGCAAGACUUUAAUUUAUCACUACGAAAGCUUGAGAUCGGGCGUUCGACUCGCCCCCGGGAGUUUUUUUCCUCGAGCAA,≤ 0.026
19,CUCUCGGUAGCCAAGUUGGUUUGAGGCGCAAGACUUUAAUUUAUCACUACGAAAUCUUGAGAUCGGGCGUUCGACUCGCCCCCGUGAGAUUUUUUCCUCGAGCAA,0.0779
20,CUCUCGGUAGCCAAGCUGGUUUAAGGCGCAAGACUUUAAUUUAUCACUACGAAACCUUGAGAUCGGGCGUUCGACUCGCCCCCGGGAGAUUUUUUCCUCGAGCAA,0.769
21,CUCACGGUAGCCCAGUUGGUUUAAGGCGCAAGACUUUAAUUUAUCACUACGAAAUCUUGAGAUCGGGCGUUCGACUCGCCCCCGGGAGAUUUUUUCCUCGAGCAA,0.294
22,CUCUCGGUACCCAAGUUGUUUUAAGGCGCAAGACUUUAAUUUAUCACUACGAAAUCUUGAGAUGGGGCGUUCGACUCGCCCCCGGGAGAUUUUUUCCUCGAGCAA,≤ 0.026
23,CUCUCGGUAGCCAAGUGGGUUUAAGGCGCAAGACUUUAAUUUAUCACUACGAAAUCUUGAGAUCGGGCGUUCGACUCGCCCCAGGGAGAUUUUUUCCUCGAGCAA,≤ 0.026
24,CUCUCGGUAGCCAAGUUGGUUUAAUGCGCAAGACUUUAAUUUAUCACUACGAAUUCUUGAGAUCGGGCGUUCGACUCCCCCCCGGGAGAUUUUUUCCUCGAGCAA,≤ 0.026
25,CUCUCGGUAGCCAAGUUGGUUUAAGGCGCGAGACUUUAAUUUAUCACUACGAAAUCUUGACAUCGGGCGUUCGACUCGCCCCCGGGAGAUUUUUUCCUCGAGCAA,0.251
26,CUCUCGGUUGCCAAGUUGGUUUAAUGCGCAAGACUUUAAUUUAUCACUACGAAAUCUUGAGAUCGGGCGUUCGACUCGCCCCCGGGAGAUUUUUUCCUCGAGCAA,≤ 0.026
27,CUCUCGGUAGCCAAGUUGGUUUAAGGCGCAGGACUUUAAUUUAUCACUACGAAAUCUUGAGAUCGGGCGUUCGACUCGCCCCAGGGAGAUUUUUUCCUCGAGCAA,0.0481
